Test results published in ChEMBL document CHEMBL1125458, “3-O-alkylascorbic acids as free radical quenchers. 3. Protective effect on coronary occlusion-reperfusion induced arrhythmias in anesthetized rats” (1992).

Assays:
[1] = test system: Rattus norvegicus; experiment: Effect (30 mg/kg, iv) on coronary reperfusion-induced arrhythmias was assessed in anesthetized rats.(Intervals of ventricular tachycardia (VT)+ventricular fibrillation (VF) within 600 s.; assay type: functional, Cardiac ventricle
[2] = species on record: Rattus norvegicus; experiment: Inhibitory effect on production of active oxygen species by rat peritoneal exudate macrophages; assay type: functional; design: concentration or dose not given beside the values
Summary of the method: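 Peritoneal exudate macrophages harvested 3 days after ip liquid paraffin (male Wistar rats), >90% viable. Assay: 125 mM sodium phosphate pH 6.5, 0.08 mM EDTA, 1.2 U LDH, 0.32 mM NADH, (2–3) × 10^6 cells, compound in DMF, 1 × 10^-4 M. Started with NADH.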

[3] = species on record: Rattus norvegicus; experiment: Inhibition of lipid peroxidation in rat liver microsomes.; assay type: functional; design: concentration or dose not given beside the values; details: dose or concentration not given here
Summary of the method: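 Wistar rat liver microsomes (2.0 mg protein) in 83.5 mM KCl, 37.2 mM Tris-HCl pH 7.4 with 1 mM ADP, 10 µM FeCl3, 0.02 mM NADPH; compound added in DMF, tested at 10^-5 M. 37 °C, 20 min. Malondialdehyde measured by thiobarbituric acid method, A532; % inhibition, mean ± SD, n = 3–6.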

[4] = test system: Rattus norvegicus; experiment: Effect (10 mg/kg, iv) on coronary reperfusion-induced arrhythmias was assessed in anesthetized rats.(Intervals of ventricular tachycardia (VT)+ventricular fibrillation (VF) within 600 s.; assay type: functional, Cardiac ventricle
[5] = species on record: Cavia porcellus; experiment: Inhibitory activity on atrial rate in isolated Guinea pig right atrea at 0.01 mg/mL concentration; assay type: functional, Cardiac atrium
Summary of the method: (§1)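 Right atria from male Hartley guinea pigs (450–550 g), loaded at 0.5 g, in Tyrode's solution at 37 °C gassed with 95% O2/5% CO2. Equilibrated at least 30 min until rate stable within 5 beats/min; spontaneous rate and contractile force recorded on polygraph after compound addition.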

[6] = test system: Rattus norvegicus; experiment: Antiarrhythmic activity against anesthetized rats after peroral administration; assay type: functional, Heart
Summary of the method: (§2)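 Male Wistar rats (350–450 g) dosed orally 1 h before occlusion, then anesthetized with pentobarbital (60 mg/kg ip) and ventilated. LAD ligated 5 min, reperfused 10 min; VT plus VF durations summed within 600 s. Mean ± SE, n = 5–10; line 2 value is the minimum effective dose.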

[7] = test system: Rattus norvegicus; experiment: Effect (10 mg/kg, po) on coronary reperfusion-induced arrhythmias was assessed in anesthetized rats.(Intervals of ventricular tachycardia (VT)+ventricular fibrillation (VF) within 600 s.; assay type: functional, Cardiac ventricle; summary of the method: as §2
[8] = test system: Rattus norvegicus; experiment: Change in arterial blood pressure was measured at 0.3 mg/kg dose(iv) in anesthetized rats; assay type: functional, Artery
Summary of the method: (§3)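 Male Wistar rats, pentobarbital 60 mg/kg ip, supine. Compound suspended in saline with 1% olive oil and 1% Tween 80, injected via femoral vein. Femoral arterial pressure monitored 10 min after injection; change in mmHg, mean ± SE, n = 3–4.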

[9] = species on record: Cavia porcellus; experiment: Inhibitory activity on atrial contractility in isolated Guinea pig right atrea at 0.03 mg/mL concentration; assay type: functional, Cardiac atrium; summary of the method: as §1
[10] = test system: Rattus norvegicus; experiment: inhibitory activity was tested against anesthetized rats at 10 mg/kg; assay type: functional
[11] = test system: Rattus norvegicus; experiment: Change in heart rate was measured at mg/kg dose(iv) in anesthetized rats; assay type: functional
Summary of the method: (§4)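 Anesthetized male Wistar rats (pentobarbital 60 mg/kg ip); compound in saline/1% olive oil/1% Tween 80 given by femoral vein. Lead II ECG recorded and heart rate read by beat-to-beat tachograph for 10 min after dosing; change in beats/min, mean ± SE, n = 3–4.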

[12] = species on record: Cavia porcellus; experiment: Inhibitory activity on atrial contractility in isolated Guinea pig right atrea at 0.01 mg/mL concentration; assay type: functional, Cardiac atrium; summary of the method: as §1
[13] = species on record: Cavia porcellus; experiment: Inhibitory activity on atrial rate in isolated Guinea pig right atrea at 0.003 mg/mL concentration; assay type: functional, Cardiac atrium; summary of the method: as §1
[14] = test system: Rattus norvegicus; experiment: Antiarrhythmic activity against anesthetized rats after intravenous administration; assay type: functional, Heart
[15] = species on record: Cavia porcellus; experiment: Inhibitory activity on atrial rate in isolated Guinea pig right atrea at 0.03 mg/mL concentration; assay type: functional, Cardiac atrium; summary of the method: as §1
[16] = species on record: Cavia porcellus; experiment: Inhibitory activity on atrial contractility in isolated Guinea pig right atrea at 0.003 mg/mL concentration; assay type: functional, Cardiac atrium; summary of the method: as §1
[17] = test system: Rattus norvegicus; experiment: Effect (0.3 mg/kg, iv) on coronary reperfusion-induced arrhythmias was assessed in anesthetized rats.(Intervals of ventricular tachycardia (VT)+ventricular fibrillation (VF) within 600 s.; assay type: functional, Cardiac ventricle
[18] = test system: Rattus norvegicus; experiment: Change in arterial blood pressure was measured at 1 mg/kg dose(iv) in anesthetized rats; assay type: functional, Artery; summary of the method: as §3
[19] = test system: Rattus norvegicus; experiment: Effect (1 mg/kg, iv) on coronary reperfusion-induced arrhythmias was assessed in anesthetized rats.(Intervals of ventricular tachycardia (VT)+ventricular fibrillation (VF) within 600 s; assay type: functional, Cardiac ventricle
[20] = test system: Rattus norvegicus; experiment: Change in heart rate was measured at 1 mg/kg dose(iv) in anesthetized rats; assay type: functional; summary of the method: as §4
[21] = test system: Rattus norvegicus; experiment: Change in arterial blood pressure was measured at 3 mg/kg dose(iv) in anesthetized rats; assay type: functional, Artery; summary of the method: as §3
[22] = test system: Rattus norvegicus; experiment: inhibitory activity was tested against anesthetized rats; assay type: functional
[23] = test system: Rattus norvegicus; experiment: Effect (30 mg/kg, po) on coronary reperfusion-induced arrhythmias was assessed in anesthetized rats.(Intervals of ventricular tachycardia (VT)+ventricular fibrillation (VF) within 600 s.; assay type: functional, Cardiac ventricle; summary of the method: as §2
[24] = test system: Rattus norvegicus; experiment: Change in heart rate was measured at 3 mg/kg dose(iv) in anesthetized rats; assay type: functional; summary of the method: as §4
[25] = species on record: Cavia porcellus; experiment: Inhibitory activity on atrial contractility in isolated Guinea pig right atria at 0.1 mg/mL concentration; assay type: functional; details: Cardiac atrium; summary of the method: as §1
[26] = species on record: Cavia porcellus; experiment: Inhibitory activity on atrial contractility in isolated Guinea pig right atria at 0.3 mg/mL concentration; assay type: functional; details: Cardiac atrium; summary of the method: as §1
[27] = species on record: Cavia porcellus; experiment: Inhibitory activity on atrial contractility in isolated Guinea pig right atria at 0.03 mg/mL concentration; assay type: functional; details: Cardiac atrium; summary of the method: as §1
[28] = species on record: Cavia porcellus; experiment: Inhibitory activity against atrial rate in isolated Guinea pig right atrea at 0.3 mg/mL concentration; assay type: functional, Cardiac atrium; summary of the method: as §1
[29] = species on record: Cavia porcellus; experiment: Inhibitory activity on atrial rate in isolated Guinea pig right atria at 0.03 mg/mL concentration; assay type: functional; details: Cardiac atrium; summary of the method: as §1
[30] = species on record: Cavia porcellus; experiment: Inhibitory activity on atrial rate in isolated Guinea pig right atria at 0.1 mg/mL concentration; assay type: functional; details: Cardiac atrium
Summary of the method: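 Right atria from male Hartley guinea pigs (450–550 g), held under a 0.5 g load at 37 °C in Tyrode's solution gassed with 95% O2 + 5% CO2. After at least 30 min equilibration (rate stable within 5 beats/min), atrial rate and contractile force of spontaneously beating preparations were recorded on a polygraph with compound present.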

[31] = test system: Rattus norvegicus; experiment: Change in heart rate was measured at 10 mg/kg dose(iv) in anesthetized rats; assay type: functional; summary of the method: as §4
[32] = test system: Rattus norvegicus; experiment: Change in arterial blood pressure was measured at 30 mg/kg dose(iv) in anesthetized rats; assay type: functional, Artery; summary of the method: as §3
[33] = test system: Rattus norvegicus; experiment: Change in heart rate was measured at 30 mg/kg dose(iv) in anesthetized rats; assay type: functional; summary of the method: as §4
[34] = species on record: Cavia porcellus; experiment: Inhibitory activity against atrial contractility in isolated Guinea pig right atrea at 0.03 mg/mL concentration; assay type: functional, Cardiac atrium; summary of the method: as §1
[35] = test system: Rattus norvegicus; experiment: Effect (100 mg/kg, po) on coronary reperfusion-induced arrhythmias was assessed in anesthetized rats.(Intervals of ventricular tachycardia (VT)+ventricular fibrillation (VF) within 600 s.; assay type: functional, Cardiac ventricle; summary of the method: as §2
[36] = species on record: Cavia porcellus; experiment: Inhibitory activity against atrial rate in isolated Guinea pig right atrea at 0.1 mg/mL concentration; assay type: functional, Cardiac atrium; summary of the method: as §1
[37] = species on record: Cavia porcellus; experiment: Inhibitory activity against atrial contractility in isolated Guinea pig right atrea at 0.1 mg/mL concentration; assay type: functional, Cardiac atrium; summary of the method: as §1
[38] = species on record: Cavia porcellus; experiment: Inhibitory activity against atrial rate in isolated Guinea pig right atrea at 0.03 mg/mL concentration; assay type: functional, Cardiac atrium; summary of the method: as §1
[39] = test system: Rattus norvegicus; experiment: Change in arterial blood pressure was measured at 10 mg/kg dose(iv) in anesthetized rats; assay type: functional, Artery; summary of the method: as §3
[40] = species on record: Cavia porcellus; experiment: Inhibitory activity against atrial contractility in isolated Guinea pig right atrea at 0.3 mg/mL concentration; assay type: functional, Cardiac atrium; summary of the method: as §1

Compound: CCCCCCCCCCCCCCCCCCOC1=C(O)C(=O)OC1C(O)CO (centres undefined)
- Arrhythmias times [1]: 447
- Inhibition [2]: 53.3%
- inhibition [3]: 45%

Compound: CCCCCCCCCCCCCCCC(=O)OCC(O)C1OC(=O)C(O)=C1OCC(C)=O (centres undefined)
- Arrhythmias times [4]: 353
- inhibition [3]: 53%

Compound: COc1ccc(CCN(C)CCCC(C#N)(c2ccc(OC)c(OC)c2)C(C)C)cc1OC (centres undefined) [VERAPAMIL]
- Inhibition [5]: 63%
- Efficacy [6]: 10 mg/kg
- Arrhythmias times [7]: 56.7
- Delta blood pressure [8]: -46.7 mmHg
- Inhibition [9]: 100%
- inhibition in vivo at 10 mg/kg [10]: 87%
- Delta heart rate [11]: -70 beats min-1
- Inhibition [12]: 77.8%
- Inhibition [13]: 37.9%
- Efficacy [14]: >0.3 mg/kg
- Inhibition [15]: 100%
- inhibition [3]: 37%
- Inhibition [16]: 49.9%
- Arrhythmias times [17]: 121

Compound: CCCCCCCCCCCC1OCC(C2OC(O)=C(O)C2=O)O1 (centres undefined)
- Delta blood pressure [18]: -7 mmHg
- Efficacy [6]: 30 mg/kg
- Arrhythmias times [19]: 186
- Delta heart rate [20]: -10.3 beats min-1
- Delta blood pressure [21]: -30.3 mmHg
- Inhibition [22]: 19%
- Arrhythmias times [23]: 420.8
- Efficacy [14]: >1 mg/kg
- inhibition [3]: 89%
- Delta heart rate [24]: -75 beats min-1

Compound: CCCCc1ccc(C(=O)COC2=C(O)C(=O)OC2C(O)CO)cc1 (centres undefined)
- inhibition at 100 µg/mL [25]: 52.8%
- Arrhythmias times [1]: 325
- inhibition at 300 µg/mL [26]: 67.1%
- inhibition at 30 µg/mL [27]: 36.2%
- Inhibition [28]: 25.6%
- inhibition at 30 µg/mL [29]: 8.8%
- inhibition at 100 µg/mL [30]: 17%
- inhibition [3]: 82%

Compound: O=C1OC(C(O)CO)C(OCC(=O)c2ccccc2)=C1O (centres undefined)
- Arrhythmias times [1]: 429
- inhibition [3]: 1%

Compound: CCCCCCCCCCCC1OCC(C2OC(=O)C(O)=C2OCC(C)=O)O1 (centres undefined)
- Arrhythmias times [4]: 478
- inhibition [3]: 44%

Compound: CCCCCCCCCCCCC(=O)COC1=C(O)C(=O)OC1C(O)CO (centres undefined)
- Delta heart rate [31]: -8.3 beats min-1
- Efficacy [6]: >30 mg/kg
- Delta blood pressure [32]: -17.7 mmHg
- Delta heart rate [33]: -35 beats min-1
- Inhibition [34]: 25%
- Arrhythmias times [7]: 378.2
- Arrhythmias times [35]: 85.4
- Arrhythmias times [19]: 185
- Inhibition [36]: 14.6%
- Inhibition [37]: 30.2%
- Inhibition [2]: 6.3%
- Inhibition [28]: 13%
- Arrhythmias times [23]: 313.3
- Inhibition [38]: 12.9%
- Delta blood pressure [39]: -5 mmHg
- Efficacy [14]: >1 mg/kg
- Inhibition [40]: 41.3%
- inhibition [3]: 85%
